Published values of several laboratories.
Protocols differ between the studies behind these lines.
Effect on: cell growth or viability

For `Nc1ccn([C@@H]2O[C@H](CO)[C@@H](O)C2(F)F)c(=O)n1`, the viability was 83.8% (HEK293; MTT; 0.625 µg/mL, 24 h).
`CCOc1cc(C=NNC(N)=S)ccc1OC(=O)CN1C(=O)CSC1=O` gave a viability of > 70% (HEK293; MTT; 40 µg/mL, 24 h).
`CC(C)(C)CNc1nc(-c2cccs2)nc(Cl)c1-c1c(F)cc(C#N)cc1F` has a CC50 of > 50 µM (HEK293; resazurin; 48 h).
The viability of `NC(=S)NN=Cc1ccc(OC(=O)CN2C(=O)CSC2=O)c(Cl)c1` is reported as > 70% (HEK293; MTT; 50 µg/mL, 24 h).
`CCOC(=O)C1=C(CN2CCC[C@@H]2C(=O)Nc2ccc(B(O)O)cc2)NC(c2nccs2)=N[C@H]1c1ccc(F)cc1Br` gave a CC50 of 26.5 µM (HePAD38; CCK-8; 6 days).
`Cc1ccc(S(=O)(=O)NNc2ccc([N+](=O)[O-])cc2[N+](=O)[O-])cc1` has a viability of 82.7% (HEK293; MTT; 62.5 µg/mL).
With `C#Cc1cc(F)c(-c2c(Cl)nc(-c3cccs3)nc2NCC2(C)N=N2)c(F)c1` the CC50 was > 20 µM (HEK293; resazurin; 48 h).
For `CCOC(=O)c1cnc2c([N+](=O)[O-])cc(C(F)(F)F)cc2c1NCc1ccc(C(F)(F)F)cc1`, the CC50 was ~9 µM (HEK293; resazurin; 72 h).
For `CC(C)[C@@H](C)Nc1nc(-c2cccs2)nc(Cl)c1-c1c(F)cc([N+](=O)[O-])cc1F`, the CC50 was 20.2 µM (HEK293; resazurin; 48 h).
The CC50 of `CCOC(=O)C1=C(CN2CCC[C@@H]2C(=O)Nc2cccc(B(O)O)c2)NC(c2nccs2)=N[C@H]1c1ccc(F)cc1Br` is reported as 18.4 µM (HePAD38; CCK-8; 6 days).
